≈ marks a conversion by molar mass, not a printed value. Calls of active or inactive are those of the source. The calls are words filed in the database; no cut-off is given here.
Legend:
[1] = Clearance in mouse at 10 mg/kg, po; type: ADME, organism-based; details: in vivo
[2] = AUC in mouse at 10 mg/kg, po; type: ADME, organism-based; design: dose 10 mg/kg; details: in vivo
[3] = system: HepG2; assay: Toxicity in human HepG2 cells; type: cell-based
[4] = Toxicity in human CRL-8155 cells; type: cell-based
[5] = system: Cryptosporidium parvum; assay: Antimicrobial activity against nano-luciferase-expressing Cryptosporidium parvum infected in IFN-gamma KO B6.129S7-Ifngtm1Ts/J mouse assessed as log reduction of infection at 60 mg/kg, po QD for 5 days beginning on day 6 post infection relative untreated control; details: time 5 day
[6] = Drug level in mouse fecus at 25 mg/kg, po; details: read-out: Drug uptake, in vivo
[7] = Protein binding in human plasma by dialysis method
[8] = Solubility in pH 2.0 solution
[9] = Solubility in pH 6.5 solution
[10] = Protein binding in mouse plasma by dialysis method
[11] = target: Proto-oncogene tyrosine-protein kinase Src (Homo sapiens, UniProt P12931); assay: Inhibition of SRC (unknown origin); type: ADME
[12] = Clearance in mouse at 25 mg/kg, po; type: ADME, organism-based; details: in vivo
[13] = Half life in mouse at 25 mg/kg, po; details: in vivo
[14] = AUC in mouse at 25 mg/kg, po; type: ADME, organism-based; design: dose 25 mg/kg; details: in vivo
[15] = target: Voltage-gated inwardly rectifying potassium channel KCNH2 (Homo sapiens, UniProt Q12809); assay: Inhibition of human ERG by thallium flux assay
[16] = system: Cryptosporidium parvum; assay: Antimicrobial activity against nano-luciferase-expressing Cryptosporidium parvum infected in human HCT8 cells incubated for 72 hrs by luciferase reporter gene assay; type: functional, organism-based; details: HCT-8, 72 h
[17] = Inhibition of Cryptosporidium parvum CDPK1 assessed as reduction in ATP consumption using BioSyntide-2 substrate incubated for 90 mins by luciferase reporter gene assay
[18] = in vivo; details: mouse, po, 25 mg/kg
[19] = in vivo; details: mouse, po, 25 mg/kg; remark: listed apart in the source
[20] = Plasma concentration in mouse at 100 mg/kg, po QD for 7 days measured after 72 hrs by LC-MS/MS analysis; type: ADME, organism-based; details: time 7 day
Procedure, shortened: (§1)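 Multiple-dose oral tolerability study in mice at 100 or 250 mg/kg over 7 days. Plasma was taken 2 h after dose 2, before dose 3, 2 h after dose 5, and 24, 48 and 72 h after dose 7. Drug was quantified by LC-MS/MS. Blood and organs were collected after the final dose.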

[21] = Plasma concentration in mouse at 100 mg/kg, po QD for 7 days measured after 24 hrs by LC-MS/MS analysis; type: ADME, organism-based; details: time 7 day; procedure, shortened: as §1
[22] = Plasma concentration in mouse at 100 mg/kg, po QD for 7 days measured after 48 hrs by LC-MS/MS analysis; type: ADME, organism-based; details: time 7 day; procedure, shortened: as §1
[23] = Plasma concentration in mouse at 100 mg/kg, po QD for 5 days measured after 2 hrs by LC-MS/MS analysis; type: ADME, organism-based; details: time 5 day; procedure, shortened: as §1
[24] = Plasma concentration in mouse at 100 mg/kg, po QD for 2 days measured after 2 hrs by LC-MS/MS analysis; type: ADME, organism-based; details: time 2 day; procedure, shortened: as §1
[25] = Toxicity in mouse assessed as effect on serum chemistry parameters at 100 to 250 mg/kg, po QD for 7 days; type: organism-based; details: in vivo, 168 h, dose 100-250 mg/kg, time 7 day
[26] = Toxicity in mouse assessed as effect on CBC parameters at 100 to 250 mg/kg, po QD for 7 days; type: organism-based; details: in vivo, 168 h, dose 100-250 mg/kg, time 7 day
[27] = Toxicity in mouse assessed as effect on organ parameters at 100 to 250 mg/kg, po QD for 7 days by histological analysis; type: organism-based; details: in vivo, 168 h, dose 100-250 mg/kg, time 7 day
[28] = Toxicity in mouse assessed as induction of lethargy at 250 mg/kg, po QD for 7 days; type: organism-based; details: in vivo, 168 h, time 7 day
[29] = Toxicity in mouse at 100 mg/kg, po QD for 7 days; type: organism-based; details: in vivo, 168 h, time 7 day
[30] = Toxicity in mouse assessed as induction of lack of grooming at 250 mg/kg, po QD for 7 days; type: organism-based; details: in vivo, 168 h, time 7 day
[31] = Toxicity in mouse assessed as induction of distress at 100 to 250 mg/kg, po; type: organism-based; details: in vivo, dose 100-250 mg/kg
Procedure, shortened: (§2)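 Escalating single oral doses were given to mice until toxicity signs appeared. Regimens were 100, 150, 200 and 250 mg/kg, and 150, 200, 300, 400 and 600 mg/kg. Escalation was limited by solubility in the dosing solution.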

[32] = Toxicity in mouse at 100 to 250 mg/kg, po; type: organism-based; details: in vivo, dose 100-250 mg/kg; procedure, shortened: as §2
[33] = system: Cryptosporidium parvum; assay: Antimicrobial activity against nano-luciferase-expressing Cryptosporidium parvum infected in IFN-gamma KO B6.129S7-Ifngtm1Ts/J mouse assessed as log reduction of infection at 15 mg/kg, po QD for 5 days beginning on day 6 post infection relative untreated control; type: functional, organism-based; details: time 5.0 day
[34] = system: Cryptosporidium parvum; assay: Antimicrobial activity against nano-luciferase-expressing Cryptosporidium parvum infected in IFN-gamma KO B6.129S7-Ifngtm1Ts/J mouse assessed as log reduction of infection at 30 mg/kg, po QD for 5 days beginning on day 6 post infection relative untreated control; type: functional, organism-based; details: time 5.0 day
[35] = mouse, in vivo, po, 30 mg/kg, 96 h
[36] = Plasma concentration in mouse at 250 mg/kg, po QD for 5 days measured after 2 hrs by LC-MS/MS analysis
[37] = Plasma concentration in mouse at 250 mg/kg, po QD for 3 days measured on pre dose by LC-MS/MS analysis
[38] = Plasma concentration in mouse at 250 mg/kg, po QD for 2 days measured after 2 hrs by LC-MS/MS analysis
[39] = Plasma concentration in mouse at 100 mg/kg, po QD for 3 days measured on pre dose by LC-MS/MS analysis
[40] = Plasma concentration in mouse at 250 mg/kg, po QD for 7 days measured after 72 hrs by LC-MS/MS analysis
[41] = Plasma concentration in mouse at 250 mg/kg, po QD for 7 days measured after 48 hrs by LC-MS/MS analysis
[42] = Plasma concentration in mouse at 250 mg/kg, po QD for 7 days measured after 24 hrs by LC-MS/MS analysis
[43] = system: Cryptosporidium parvum; assay: Antimicrobial activity against nano-luciferase-expressing Cryptosporidium parvum infected in IFN-gamma KO B6.129S7-Ifngtm1Ts/J mouse assessed as log reduction of infection at 30 mg/kg, po BID for 5 days beginning on day 6 post infection relative untreated control; type: functional, organism-based; details: time 5.0 day

Sequence of Proto-oncogene tyrosine-protein kinase Src (P12931 2-536 limits assumed): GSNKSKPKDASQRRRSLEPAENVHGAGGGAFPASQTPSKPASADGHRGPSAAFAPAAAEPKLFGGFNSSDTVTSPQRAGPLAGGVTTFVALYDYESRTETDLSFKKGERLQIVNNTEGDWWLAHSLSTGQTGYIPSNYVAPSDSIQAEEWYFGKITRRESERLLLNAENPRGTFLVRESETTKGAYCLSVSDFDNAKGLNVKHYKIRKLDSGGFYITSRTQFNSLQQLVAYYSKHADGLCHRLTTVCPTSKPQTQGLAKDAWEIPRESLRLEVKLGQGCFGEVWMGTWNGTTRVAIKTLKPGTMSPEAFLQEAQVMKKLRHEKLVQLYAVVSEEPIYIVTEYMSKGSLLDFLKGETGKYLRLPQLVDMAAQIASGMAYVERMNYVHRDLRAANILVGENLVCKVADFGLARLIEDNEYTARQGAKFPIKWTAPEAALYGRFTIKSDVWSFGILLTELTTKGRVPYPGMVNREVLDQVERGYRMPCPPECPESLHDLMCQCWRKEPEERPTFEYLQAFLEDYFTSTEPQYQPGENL
Sequence of Voltage-gated inwardly rectifying potassium channel KCNH2 (Q12809 whole entry): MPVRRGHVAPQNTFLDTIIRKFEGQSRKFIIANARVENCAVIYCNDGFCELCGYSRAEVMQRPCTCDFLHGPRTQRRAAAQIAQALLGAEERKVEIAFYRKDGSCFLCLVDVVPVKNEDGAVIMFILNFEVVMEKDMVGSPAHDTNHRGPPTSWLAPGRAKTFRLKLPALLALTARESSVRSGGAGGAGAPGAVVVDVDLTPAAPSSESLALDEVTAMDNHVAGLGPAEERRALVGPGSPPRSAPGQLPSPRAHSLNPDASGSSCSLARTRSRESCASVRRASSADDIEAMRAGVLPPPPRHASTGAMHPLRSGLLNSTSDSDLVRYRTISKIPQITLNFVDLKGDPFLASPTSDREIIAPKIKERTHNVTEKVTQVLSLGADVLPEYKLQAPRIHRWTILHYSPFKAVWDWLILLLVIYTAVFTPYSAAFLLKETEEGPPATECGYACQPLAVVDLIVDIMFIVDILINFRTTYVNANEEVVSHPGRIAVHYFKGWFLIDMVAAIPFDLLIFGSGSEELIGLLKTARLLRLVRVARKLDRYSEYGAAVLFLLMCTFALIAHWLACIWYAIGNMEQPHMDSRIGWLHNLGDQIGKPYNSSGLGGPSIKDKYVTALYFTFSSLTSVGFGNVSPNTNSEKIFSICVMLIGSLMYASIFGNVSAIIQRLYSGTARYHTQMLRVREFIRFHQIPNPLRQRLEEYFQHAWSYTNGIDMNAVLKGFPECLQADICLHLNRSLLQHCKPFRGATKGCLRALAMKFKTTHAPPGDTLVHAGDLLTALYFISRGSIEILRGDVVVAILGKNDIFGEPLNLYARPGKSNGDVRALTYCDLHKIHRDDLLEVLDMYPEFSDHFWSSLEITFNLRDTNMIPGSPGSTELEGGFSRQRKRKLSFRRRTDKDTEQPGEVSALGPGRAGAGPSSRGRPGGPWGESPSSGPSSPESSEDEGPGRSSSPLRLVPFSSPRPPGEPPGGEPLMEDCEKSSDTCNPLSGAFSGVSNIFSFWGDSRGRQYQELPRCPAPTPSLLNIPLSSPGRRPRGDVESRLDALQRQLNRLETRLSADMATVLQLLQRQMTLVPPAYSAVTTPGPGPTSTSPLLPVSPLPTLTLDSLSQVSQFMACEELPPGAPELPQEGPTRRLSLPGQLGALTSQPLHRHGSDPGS

## CCOc1ccc2cc(-c3nn(CC(C)(C)CO)c(N)c3C(N)=O)ccc2n1
[1]
  CL/F: 5.1 mL/min
[2]
  AUC: 140.2 µmol·min/L
[3]
  Activity: Non-Toxic
[4]
  Activity: Non-Toxic

## CCOc1ccc2cc(-c3nn(C(C)CCO)c(N)c3C(N)=O)cnc2c1 (configuration not stated)
[5]
  FC: 3.41
[6]
  concentration: 1.1 µM
[1]
  CL/F: 1.9 mL/min
[2]
  AUC: 339 µmol·min/L
[7]
  PPB: 84%
[8]; buffer
  solubility: 78 µM (≈ 28.8 µg/mL)
[9]; buffer
  solubility: > 100 µM
[10]
  PPB: 86%
[3]
  Activity: Non-Toxic
[4]
  Activity: Non-Toxic
[11]
  IC50: 3500 nM

## CC(CCO)n1nc(-c2cnc3cc(OC4CC4)ccc3c2)c(C(N)=O)c1N (configuration not stated)
[6]
  concentration: 4.5 µM
[12]
  CL/F: 0.1 mL/min
[13]
  half-life: 2.05 h
[14]
  AUC: 11769 µmol·min/L
[7]
  fraction unbound: 0.49
[8]; pH 2.0 solution
  solubility: > 100 µM
[9]; pH 6.5 solution
  solubility: > 100 µM
[3]
  Activity: Non-Toxic
[4]
  Activity: Non-Toxic
[15]
  IC50: > 30000 nM
[16]
  EC50: 430 nM
[17]
  IC50: 2 nM
[11]
  IC50: > 10000 nM
[18]
  Cmax: 69.2 µM
[19]
  Tmax: 0.5 h

## CC(C)(C)n1nc(-c2ccc3cc(OC4CC4)ccc3c2)c(C(N)=O)c1N
[20]
  concentration at 168 h: 0.3 µM
[21]
  concentration at 168 h: 26.4 µM
[22]
  concentration at 168 h: 4.8 µM
[23]
  concentration at 120 h: 49.2 µM
[24]
  concentration at 48 h: 36.6 µM
[25]
  Activity: Non-Toxic
[26]
  Activity: Non-Toxic
[27]
  Activity: Non-Toxic
[28]
  Activity: Toxic
[29]
  Activity: Non-Toxic
[30]
  Activity: Toxic
[31]
  Activity: Non-Toxic
[32]
  Activity: Non-Toxic
[33]
  Activity: inactive
[34]
  Activity: Active
[5]
  FC: 3.52
[6]
  concentration: 0.42 µM
[1]
  CL/F: 0.5 mL/min
[2]
  AUC: 9098 µmol·min/L
[7]
  PPB: 82%
[8]; buffer
  solubility: 83 µM (≈ 30.2 µg/mL)
[9]; buffer
  solubility: 65 µM (≈ 23.7 µg/mL)
[10]
  PPB: 95%
[3]
  Activity: Non-Toxic
[4]
  Activity: Non-Toxic
[17]
  IC50: 4.3 nM
[11]
  IC50: > 10000 nM
[35]
  Cmax: 28.8 µM
[36]
  concentration at 120 h: 72.2 µM
[37]
  concentration at 72 h: 36.1 µM
[38]
  concentration at 48 h: 40.1 µM
[39]
  concentration at 72 h: 19.9 µM
[40]
  concentration at 168 h: 0.7 µM
[41]
  concentration at 168 h: 2.3 µM
[42]
  concentration at 168 h: 24.6 µM

## CCOc1ccc2cc(-c3nn(C(C)CCO)c(N)c3C(N)=O)ccc2c1 (configuration not stated)
[43]
  Activity: Active
[5]
  FC: 2.62
[12]
  CL/F: 0.8 mL/min
[14]
  AUC: 1738 µmol·min/L
[7]
  PPB: 88%
[8]; buffer
  solubility: > 100 µM
[9]; buffer
  solubility: 56.7 µM (≈ 20.9 µg/mL)
[10]
  PPB: 71%
[3]
  Activity: Non-Toxic
[4]
  Activity: Non-Toxic
[17]
  IC50: 2 nM
[11]
  IC50: 10000 nM
